Data from ChEMBL document CHEMBL1137220, “2-(2-(dimethylaminomethyl)phenoxy)-5-iodophenylamine: an improved serotonin transporter imaging agent” (J Med Chem, 2004).

Legend:
[1] = Distribution ratio in striatum and cerebellum was determined after 240 min of intravenous administration of the compound; [125I]- is used as radioactive isotope; format: ADME, tissue-based; settings: rat, 4 h
Outline: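 Rats, three per group, given 10 μCi tracer in 0.2 mL saline into the femoral vein under ether anesthesia, then killed by cardiac excision at the stated time. Brain regions were dissected, weighed and counted. Percent dose/g was calculated against a 1% diluted aliquot of the injected dose. The ratio is (region − cerebellum)/cerebellum on a % dose/g basis, with cerebellum as background.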

[2] = Distribution ratio in hypothalamus and cerebellum was determined after 240 min of intravenous administration of the compound; [125I]- is used as radioactive isotope; format: ADME, tissue-based; settings: rat, 4 h
Outline: (§1)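 After femoral-vein injection of 10 μCi [¹²⁵I] tracer in 0.2 mL saline under ether anaesthesia (three rats per group), brain regions were dissected, weighed and counted: cortex (frontal plus occipital), hippocampus, hypothalamus and cerebellum. %dose/g was calculated against a diluted injected-dose standard. Ratio = (region − cerebellum)/cerebellum on a %dose/g basis, with cerebellum as the background region.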

[3] = Regional brain distribution in rat cerebellum was determined after 6 hours of intravenous administration of the compound; [125I]- is used as radioactive isotope; format: ADME, tissue-based; settings: in vivo
Outline: (§2)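 Rats, three per group, injected with 10 μCi tracer in 0.2 mL saline via the femoral vein under ether anesthesia and killed by cardiac excision at the stated time. Cortex (frontal plus occipital), striatum, hippocampus, cerebellum and hypothalamus were dissected, weighed and gamma-counted. Values are % dose/g, calculated by comparison with counts of a 100-fold diluted aliquot of the injected dose.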

[4] = Distribution ratio in cortex and cerebellum was determined after 6 hrs of intravenous administration of the compound; [125I]- is used as radioactive isotope; format: ADME, tissue-based; settings: rat; outline: as §1
[5] = Regional brain distribution in rat striatum was determined after 6 hours of intravenous administration of the compound; [125I]- is used as radioactive isotope; format: ADME, tissue-based; settings: in vivo; outline: as §2
[6] = Distribution ratio in cortex and cerebellum was determined after 2 min of intravenous administration of the compound; [125I]- is used as radioactive isotope; format: ADME, tissue-based; settings: rat; outline: as §1
[7] = Biodistribution in rat skin was determined after 2 min of intravenous administration of the compound; [125I]- is used as radioactive isotope; format: ADME, organism-based, Zone of skin; settings: in vivo
Outline: (§3)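 Rats, three per group, under ether anaesthesia, received 10 μCi of [¹²⁵I]-labelled tracer in 0.2 mL saline into the femoral vein. They were killed by cardiac excision under ether at each time point. Organs were removed, weighed and counted. Percent dose per organ was calculated against counts of a 1% aliquot of the injected dose (100-fold diluted) counted at the same time.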

[8] = Biodistribution in rat blood was determined after 2 min of intravenous administration of the compound; [125I]- is used as radioactive isotope; format: ADME, organism-based; settings: in vivo
Outline: (§4)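 Rats under ether anesthesia, three per group, received 10 μCi tracer in 0.2 mL saline into the femoral vein. They were killed by cardiac excision under ether at each time point. Organs were removed, weighed and counted. Percent dose per organ was calculated against a 1%-of-injected-dose standard counted at the same time.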

[9] = Biodistribution in rat heart was determined after 2 min of intravenous administration of the compound; [125I]- is used as radioactive isotope; format: ADME, organism-based; settings: in vivo; outline: as §4
[10] = Biodistribution in rat lung was determined after 30 min of intravenous administration of the compound; [125I]- is used as radioactive isotope; format: ADME, organism-based; settings: in vivo, 0.5 h; outline: as §4
[11] = Biodistribution in rat lung was determined after 60 min of intravenous administration of the compound; [125I]- is used as radioactive isotope; format: ADME, organism-based; settings: in vivo, 1 h; outline: as §4
[12] = Biodistribution in rat heart was determined after 60 min of intravenous administration of the compound; [125I]- is used as radioactive isotope; format: ADME, organism-based; settings: in vivo, 1 h; outline: as §4
[13] = Biodistribution in rat thyroid was determined after 120 min of intravenous administration of the compound; [125I]- is used as radioactive isotope; format: ADME, organism-based, Thyroid gland; settings: in vivo, 2 h; outline: as §3
[14] = Biodistribution in rat lung was determined after 6 hours of intravenous administration of the compound; [125I]- is used as radioactive isotope; format: ADME, organism-based; settings: in vivo; outline: as §4
[15] = Biodistribution in rat spleen was determined after 2 min of intravenous administration of the compound; [125I]- is used as radioactive isotope; format: ADME, organism-based; settings: in vivo; outline: as §3
[16] = Biodistribution in rat brain was determined after 240 min of intravenous administration of the compound; [125I]- is used as radioactive isotope; format: ADME, organism-based; settings: in vivo, 4 h; outline: as §4
[17] = Biodistribution in rat skin was determined after 11 hours of intravenous administration of the compound; [125I]- is used as radioactive isotope; format: ADME, organism-based, Zone of skin; settings: in vivo; outline: as §3
[18] = Biodistribution in rat liver was determined after 120 min of intravenous administration of the compound; [125I]- is used as radioactive isotope; format: ADME, organism-based; settings: in vivo, 2 h; outline: as §4
[19] = Biodistribution in rat liver was determined after 240 min of intravenous administration of the compound; [125I]- is used as radioactive isotope; format: ADME, organism-based; settings: in vivo, 4 h; outline: as §4

`CN(C)Cc1ccccc1Oc1ccc(I)cc1N` gave a Dose/g [1] of 3.11%, a Dose/g [2] of 4.49% and a Dose/g [3] of 0.027%. It also gave a Dose/g [4] of 0.58%, a Dose/g [5] of 0.068% and a Dose/g [6] of 0.56%. The Dose [7] was 4.45%, the Dose [8] was 5.75% and the Dose [9] was 1.51%. It also gave a Dose [10] of 3.56%, a Dose [11] of 1.79% and a Dose [12] of 0.2%. The Dose [13] was 0.96%, the Dose [14] was 0.25% and the Dose [15] was 0.44%. It also gave a Dose [16] of 0.33%, a Dose [17] of 10.9% and a Dose [18] of 4.9%. The Dose [19] was 3.52%.
